Published values from different studies.
Cell line: MCF7
Effect on: cell growth or viability

O=C1CC[C@H](N2Cc3cc(N4CCN(CC5CCN(c6ccc([C@@H]7c8ccc(O)cc8CC[C@@H]7c7ccccc7)cc6)CC5)CC4)ccc3C2=O)C(=O)N1  GI50 (ATP luminescence; 5 days): 0.0033 µM
CC(=O)c1nn(-c2ccccc2Cl)/c(=N/N=C(\C)c2ccc(NC(=O)c3ccccc3)cc2)s1  viability (MTT; 78 nM): 47.5%
CC(=NNC(=O)c1ccccc1O)c1ccc(Nc2nnc(-c3ccc(Cl)cc3)c3ccccc23)cc1  viability (MTT; 0.312 µM, 24 h): 99.3%
Cc1ccc(-c2cc(-c3c(Cl)cccc3Cl)c3c(=O)[nH]c(=O)[nH]c3n2)cc1  IC50 (MTT; 48 h): 39 µM
CC(=NNC(=S)Nc1ccccc1)c1ccc(Nc2nnc(-c3ccc(Cl)cc3)c3ccccc23)cc1  viability (MTT; 10 µM, 24 h): 3.45%
COc1cccc2c1C(=O)c1c(O)c3c(c(O)c1C2=O)C[C@@](O)(C(=O)CO)C[C@@H]3O[C@H]1C[C@H](N)[C@H](O)[C@H](C)O1  GI50 (MTT): 7.32 µM
C[C@H](Nc1ccc2c(c1)OCCn1cc(N3C(=O)OC[C@H]3C(F)F)nc1-2)C(N)=O  EC50 (5 days): 0.0193 µM
CC(=NNC(N)=S)c1ccc(Nc2nnc(-c3ccc(Cl)cc3)c3ccccc23)cc1  viability (MTT; 5 µM, 24 h): 9.07%
COc1ccc(-c2cc(-c3ccc(Br)cc3)c3c(=O)n(C)c(=O)n(C)c3n2)cc1  IC50 (MTT; 48 h): 29.4 µM
O=C(CCn1c(=O)ccc2ccccc21)N1CCOCC1  inhibition (MTT; 100 µM, 48 h): 90.5%
C[C@@H]1CC[C@@H]([C@@](O)(CNCc2ccccc2)COCc2ccccc2)[C@H](OCc2ccccc2)C1  inhibition (MTT; 10 µM, 72 h): 94.8%
COc1cc2ncnc(Nc3ccc4c(c3)/C(=C/c3cccc(Cl)c3)C(=O)N4C)c2cc1OC  IC50 (MTT): 4.62 µM
CCN1CCN(Cc2ccc(Nc3ncc(F)c(-c4cc(F)c5nc(C)n(C(C)C)c5c4)n3)nc2)CC1  EC50 (5 days): 0.009 µM
CC(=O)Nc1ccc(Oc2nnc(-c3ccc(Cl)cc3)c3ccccc23)cc1  viability (MTT; 0.625 µM, 24 h): 4.91%
CO[C@H]1C[C@@H]2CC[C@@H](C)[C@@](O)(O2)C(=O)C(=O)N2CCCC[C@H]2C(=O)O[C@H]([C@H](C)C[C@@H]2CC[C@@H](OCCO)[C@H](OC)C2)CC(=O)[C@H](C)/C=C(\C)[C@@H](O)[C@@H](OC)C(=O)[C@H](C)C[C@H](C)/C=C/C=C/C=C/1C  EC50 (5 days): 0.0014 µM
COc1ccc(COC[C@@](O)(CNCc2ccc(F)cc2)[C@@H]2CC[C@@H](C)C[C@H]2OCc2ccc(OC)cc2)cc1  inhibition (MTT; 10 µM, 72 h): 94.5%
COc1ccc(-c2cc(-c3cccc(Br)c3)c3c(=O)[nH]c(=O)[nH]c3n2)cc1  IC50 (MTT; 48 h): 13.7 µM
O=C(NO)c1ccc(CNc2nc3cccc(-c4ccc5c(c4)OCO5)n3n2)cc1  GI50 (SRB): 0.65 µM
O=C(Nc1ccc(Oc2nnc(-c3ccc(Cl)cc3)c3ccccc23)cc1)c1cccc([N+](=O)[O-])c1  cell death (MTT; 5 µM): 92.1%
C[C@@H]1CC[C@@H]([C@](C)(O)CNCc2ccccc2)[C@H](OCc2ccccc2)C1  inhibition (MTT; 10 µM, 72 h): 97.6%
CC(=O)Nc1ccc(/C(C)=N/N=c2\sc(C(C)=O)nn2-c2ccc(C)cc2)cc1  viability (MTT; 2.5 µM): 34.6%
C[C@@H]1CC[C@@H]([C@](C)(O)CNCc2cccc3ccccc23)[C@H](OCc2ccccc2)C1  inhibition (MTT; 10 µM, 72 h): 61.5%
CCOC(=O)c1nn(-c2cccc(Cl)c2)/c(=N/N=C(\C)c2ccc(NC(=O)c3ccccc3)cc2)s1  viability (MTT; 1.25 µM): 2.59%
O=C(Nc1ccc(Oc2nnc(-c3ccc(Cl)cc3)c3ccccc23)cc1)c1ccccc1  cell death (MTT; 2.5 µM): 93.4%
C[C@@H]1CC[C@@H]([C@](C)(O)CNCc2ccccc2F)[C@H](OCc2ccccc2)C1  inhibition (MTT; 30 µM, 72 h): 89.6%
Cc1ccc(-c2cc(-c3ccc(Cl)cc3)c3c(=O)[nH]c(=O)[nH]c3n2)cc1  IC50 (MTT; 48 h): 9.67 µM
CC(=O)c1nn(-c2ccc(C)cc2)/c(=N/N=C(\C)c2ccc(NC(=O)c3ccccc3)cc2)s1  viability (MTT; 5 µM): 6.47%
C[C@@H]1CC[C@@H]([C@](O)(CNCc2ccccc2)COCc2ccc(F)cc2)[C@H](OCc2ccc(F)cc2)C1  inhibition (MTT; 10 µM, 72 h): 95.7%
COc1ccc(-c2cc(-c3ccc(C)cc3)nc3c2c(=O)n(C)c(=O)n3C)cc1OC  IC50 (MTT; 48 h): 29.5 µM
C[C@@H]1CC[C@@H]([C@](O)(CNCc2cccc3ccccc23)COCc2ccccc2)[C@H](OCc2ccccc2)C1  inhibition (MTT; 30 µM, 72 h): 87.7%
CC(=NNC(=O)c1ccccc1Br)c1ccc(Nc2nnc(-c3ccc(Cl)cc3)c3ccccc23)cc1  cell death (MTT; 0.625 µM): 24.1%
COc1ccc(-c2cc(-c3ccc(C)cc3)nc3[nH]c(=O)[nH]c(=O)c23)cc1OC  IC50 (MTT; 48 h): 26.6 µM
